Among the data in PubChem BioAssay AID1656 (Sanford-Burnham Center for Chemical Genomics, 2009) are cell count and inhibition values, retold here.

The structures appear in SMILES notation. Out of some 240,000 compounds screened, about 950 (0.4%) were called active.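 How the source made its calls: active means lipid droplet intensity inhibited by at least 50%, with more than 500 cells counted; inconclusive means wells with under 300 cells, treated as cytotoxic; inactive means the rest.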 Shown is part of a subset that was picked to be rich in actives.

This assay in a line: oleate-induced lipid droplet accumulation in AML12 cells – imaging, high-throughput imaging, BODIPY stain, primary screen (AID 1656).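 On cell count: cells counted across two imaged fields per well.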 Particulars: AML12 mouse hepatocytes, oleate lipid droplets, at 6.5 µM; cell count: measured here: cell count, cytotoxicity flag; inhibition: stronger effect = higher value. In short, it runs like this:
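Material – mouse AML12 hepatocyte cell line, fixed after treatment · Compound dosing – one dose, 6.5 µM compound · Times – compound with oleate, overnight · Measured by – Image-based BODIPY and DAPI two-channel analysis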
Turning to `COc1ccc(/C=C2\SC(=S)N(CCCC(=O)NC3CCCC3)C2=O)cc1OC`, the cell count came to 711 cells and the inhibition (usually the drop in the measured response relative to a control, in per cent) was -15.3% (inactive).

For the molecule `COc1ccccc1N1CCN(S(=O)(=O)c2ccc3c(c2)NC(=O)CS3)CC1`, the cell count is 687 cells and the inhibition is -12.7% (inactive).

With `CCCc1cc(C(=O)N2CCCC(CO)(CCCc3ccccc3)C2)n(C)n1` (stereo not given), the cell count came to 631 cells and the inhibition was -27.5% (inactive).

`Cc1ccc(Nc2cc(C)nc3c(C)ccc([N+](=O)[O-])c23)cc1`: the cell count was 674 cells and the inhibition was 57.6% (active).

For the molecule `CCC(=O)N1CCN(c2ccccc2NC(=O)COc2cccc(C)c2C)CC1`, the cell count is 823 cells and the inhibition was -15% (inactive).

In the case of `O=C(c1ccc(F)cc1)N1CCCC(C(=O)N2CCCCC2)C1` (stereo not given), the cell count amounted to 708 cells and the inhibition is -8.5% (inactive).

Turning to `COC(=O)c1ccc(COc2ccc(/C=C/C(=O)c3ccc(OC)c(CSCC(=O)O)c3)cc2OC)cc1`, the cell count is 891 cells and the inhibition is -2% (inactive).

On to `COC(=O)c1cc(NS(=O)(=O)c2ccc3c(c2)c(=O)n(C)c(=O)n3C)cc(C(=O)OC)c1`, for which the cell count is 716 cells and the inhibition was -11.5% (inactive).

Regarding `CCc1ccc(C(CNc2nc(C(F)(F)F)nc3ccccc23)N(C)C)cc1` (stereo not given), the cell count was found to be 654 cells and the inhibition is -18.7% (inactive).

Regarding `CCCN1CCn2c3c(c4cc(Br)ccc42)CCCC31` (stereo not given), the cell count was determined as 795 cells and the inhibition was -5.9% (inactive).

As to `O=C(Nc1ncc([N+](=O)[O-])s1)C1COc2ccccc2O1` (stereo not given), the cell count was found to be 840 cells and the inhibition is -18.9% (inactive).

For `CCCc1ccc(-c2csc(NC(=O)Cc3cccs3)n2)cc1`, the cell count was found to be 774 cells and the inhibition was 71% (active).

In the case of `N#C/C(=C\c1ccccc1C(F)(F)F)C(=O)Nc1ccccc1F`, the cell count is 614 cells and the inhibition was 1.8% (inactive).

Consider `COc1ccc(C(=O)NC2CCCc3c2cnn3-c2cccc(C)c2C)c(OC)n1` (stereo not given), for which the cell count was determined as 767 cells and the inhibition was -1.4% (inactive).

In the case of `CCc1ccc2nc(N(CCCN(C)C)C(=O)c3ccc4c(c3)OCCO4)sc2c1`, the cell count amounted to 802 cells and the inhibition is 0% (inactive).

For `CC1CCN(CCCn2c(SCC(=O)NC3CCCC3)nc3ccccc3c2=O)CC1`, the cell count came to 704 cells and the inhibition is -17.3% (inactive).

Regarding `Cc1cc(-n2nc(C)cc2C)n2nc(C)c(-c3ccccc3)c2n1`, the cell count amounted to 801 cells and the inhibition is 10% (inactive).

As for `O=C(/C=C/c1ccc([N+](=O)[O-])o1)NNC(=O)c1ccc(F)cc1`, the cell count was 473 cells and the inhibition was -82% (inactive).

As for `Cc1c(C=O)c2ccccc2n1CCOc1ccccc1`, the cell count was determined as 839 cells and the inhibition was -1% (inactive).

On to `CCOC(=O)C1=C(CC)OC(N)=C(C#N)C1c1ccc(F)cc1F` (stereo not given), for which the cell count was found to be 769 cells and the inhibition was 70.2% (active).

For `CCOc1ccc(NC(=O)CCCCCN2C(=O)[C@@H]3Cc4ccccc4CN3C2=O)cc1`, the cell count was 676 cells and the inhibition is 11.7% (inactive).

`COc1cccc(OCC(O)CNC(=O)c2oc3c(C)c(C)ccc3c2C)c1` (stereo not given): the cell count amounted to 871 cells and the inhibition is -0.2% (inactive).

For the molecule `CC(Nc1nc(C(F)(F)F)nc2ccccc12)c1cccs1` (stereo not given), the cell count worked out at 808 cells and the inhibition is -12.3% (inactive).

As to `CCOC(=O)CC1C(=O)NCCN1c1nc2c(C)cccn2c(=O)c1/C=C1\SC(=S)N(C(C)CC)C1=O` (stereo not given), the cell count was found to be 696 cells and the inhibition was 36.8% (inactive).

For the molecule `COc1cc(SC)ccc1C(=O)N(Cc1ccccc1)c1ccccc1`, the cell count came to 608 cells and the inhibition is -8.6% (inactive).

In the case of `CCc1ccc(NC(=O)C(C)OC(=O)/C=C/c2cccc([N+](=O)[O-])c2)cc1` (stereo not given), the cell count stood at 651 cells and the inhibition is 60% (active).

Consider `CC(Cc1cccs1)N(Cc1ccc(Cl)cc1)C(=O)c1ccncc1` (stereo not given), for which the cell count amounted to 838 cells and the inhibition was -16% (inactive).

Regarding `Cc1nc(SCC(=O)Nc2cc(C)on2)c2c3c(sc2n1)CCCC3`, the cell count is 678 cells and the inhibition was 5.3% (inactive).

In the case of `Cc1cc(NC(=O)CSc2nc(C(C)C)nc3sc4c(c23)CCC(C)C4)no1` (stereo not given), the cell count came out at 668 cells and the inhibition was 105% (active).

Consider `CCOC(=O)C1=C(C)OC(N)=C(C#N)C1c1cncc(-c2ccc(F)cc2)c1` (stereo not given), for which the cell count was 619 cells and the inhibition was -2.2% (inactive).

For `COc1cc2c(cc1OC)CN(C(=O)c1cc(S(=O)(=O)N3CCCCC3)ccc1Cl)CC2`, the cell count was 813 cells and the inhibition is -18.7% (inactive).

As to `Cc1cc(N2CCN(c3ccccc3)CC2)nc(N2CCOCC2)n1`, the cell count amounted to 649 cells and the inhibition was -5.7% (inactive).

Take `O=C(NCCCN1CCCC1=O)C(=O)NCC1OCCN1S(=O)(=O)c1ccc(Br)cc1` (stereo not given): the cell count is 666 cells and the inhibition is -6.7% (inactive).

Consider `COc1cccc(CNC(=O)Cn2c(=O)oc3cc(S(=O)(=O)N4CCCCC4)ccc32)c1`, for which the cell count is 692 cells and the inhibition is 25.1% (inactive).

Turning to `CCOc1ccc(CCNC(=O)CCc2nnc3ccc(N4CCCC4)nn23)cc1OCC`, the cell count worked out at 752 cells and the inhibition is 69.5% (active).

As to `COc1ccc(-c2c(C#Cc3ccccc3)c3ccccc3n2C)cc1`, the cell count turned out to be 742 cells and the inhibition is -11.3% (inactive).

Take `O=S(=O)(c1ccc(Cl)cc1)c1nc(-c2ccco2)oc1N1CCCCC1`: the cell count was 633 cells and the inhibition is -18% (inactive).

In the case of `CC1CCN(c2nc3c(c(=O)[nH]c(=O)n3C)n2CCCc2ccccc2)CC1`, the cell count turned out to be 572 cells and the inhibition was -14.6% (inactive).

As to `COc1ccc(C(=O)N2CCCCC2C(=O)Nc2ccc(-n3nc(C)cc3C)cc2)o1` (stereo not given), the cell count worked out at 694 cells and the inhibition was -12.1% (inactive).

As for `O=C1/C(=C/c2ccc(F)cc2)SC(=S)N1CCCC(=O)N1CCCCC1CCO` (stereo not given), the cell count was determined as 789 cells and the inhibition was -7.9% (inactive).

Turning to `O=C(N/C(=C\c1ccc([N+](=O)[O-])cc1)C(=O)N1CCOCC1)c1cccc(Br)c1`, the cell count came to 652 cells and the inhibition is -42.9% (inactive).

As to `CCOc1ccccc1NC(=S)N1CCN(c2cccc(C)c2C)CC1`, the cell count turned out to be 777 cells and the inhibition is -21% (inactive).

In the case of `CC(=O)c1cccc(NC(=O)CN2C(=O)c3cccnc3Oc3ccc(Cl)cc32)c1`, the cell count worked out at 693 cells and the inhibition was -16.7% (inactive).

In the case of `COc1cc(/C=N/NC(=O)c2ccoc2C)ccc1OCCN1CCCCC1`, the cell count stood at 729 cells and the inhibition was 4.7% (inactive).

Turning to `CC(=O)c1ccc(NC(=O)c2sc3nc4n(c(=O)c3c2C)CCCCC4)cc1`, the cell count stood at 749 cells and the inhibition was 9.9% (inactive).

Consider `COc1ccccc1NC(=O)CCCc1c[nH]c2ccccc12`, for which the cell count was 740 cells and the inhibition was -19.1% (inactive).

In the case of `O=C1Nc2ccc(Br)cc2/C1=N/N=C/C1=C(N2CCOCC2)C(=C\c2ccccc2)/CC1`, the cell count is 750 cells and the inhibition is 55.6% (active).

For the molecule `CN(C(=O)c1cc2c(=O)n3ccccc3nc2s1)C1CCCCC1`, the cell count worked out at 654 cells and the inhibition is -14.1% (inactive).

In the case of `COc1ccc(NC(=O)CN2C(=O)CSc3ccc(S(=O)(=O)N4CCC(C)CC4)cc32)cc1`, the cell count was found to be 698 cells and the inhibition was -8.1% (inactive).

As to `O=C(C1CCCN(S(=O)(=O)c2ccc([N+](=O)[O-])cc2)C1)N1CCCCC1` (stereo not given), the cell count came out at 814 cells and the inhibition is 0.4% (inactive).
